Published values collected from several papers.
Protocols differ between the studies behind these lines.
Target: NUAK family SNF1-like kinase 1 (NUAK1, Homo sapiens, UniProt O60285)

`CN(C(=O)c1ccccc1)c1cc(N(C)c2ccc3c(c2)CCc2ccc(C(=O)NCCN4CCOCC4)cc2C3=O)ccc1F` has a remaining binding of 100% (cell-free assay, competition with immobilised ligand; 1 µM).
`Nc1ncnc2occ(-c3ccc(NC(=O)Nc4cc(C(F)(F)F)ccc4F)cc3)c12` has a remaining signal of 70% (cell-free assay, inhibitor; 20 µM).
The remaining activity of `Cc1nn(CC(F)(F)F)cc1Nc1ncc(Br)c(NCCCNC(=O)C2CCC2)n1` is reported as 22% (enzyme activity, inhibitor, radiometric; 1 µM).
With `CCN(CC)CCNC(=O)c1c(C)[nH]c(/C=C2\C(=O)Nc3ccc(F)cc32)c1C` the remaining signal was 2.75% (cell-free assay; 0.5 µM).
With `NS(=O)(=O)c1cc(NC(=O)C2(c3ccccc3Cl)CC2)ccc1Oc1cccc(Cl)c1` the remaining binding was 95% (cell-free assay, competition with immobilised ligand; 1 µM).
The inhibition of `Cc1ccc(Nc2nccc(N(C)c3ccc4c(C)n(C)nc4c3)n2)cc1S(N)(=O)=O` is reported as 14% (enzyme activity, inhibitor; 0.3 µM).
`COc1ccc2c(c1)O[C@@H](c1ccc(OC)c(OC)c1)C[C@H]2NC(=O)C1(c2ccc3c(c2)OC(F)(F)O3)CC1` gave a remaining binding of 86% (cell-free assay, competition with immobilised ligand; 1 µM).
With `C=CC(=O)Nc1cc(Nc2nccc(Nc3cc(Cl)c(F)cc3C(C)(C)O)n2)c(OC)cc1N1CC[C@@H](N(C)C)C1` the inhibition was 17% (enzyme activity, inhibitor; 1 µM).
`Cc1nn(CC(F)(F)F)cc1Nc1ncc(Br)c(NCCc2cnc[nH]2)n1` has a remaining activity of 13% (enzyme activity, inhibitor, radiometric; 1 µM).
`CNC(=O)c1cc(Oc2ccc(NC(=O)Nc3ccc(Cl)c(C(F)(F)F)c3)cc2)ccn1` has an inhibition of 2% (enzyme activity, inhibitor; 10 µM).
For `NS(=O)(=O)c1ccc(CNc2ccnc(Nc3cccc(CN4CCOCC4)c3)n2)cc1`, the remaining activity was 79% (enzyme activity, inhibitor, radiometric; 1 µM).
The remaining signal of `COc1cc2c(Nc3ccc(Br)cc3F)ncnc2cc1OCC1CCN(C)CC1` is reported as 92.7% (cell-free assay; 0.5 µM).
`CCc1ccccc1C(=O)Nc1n[nH]c2c(C)c(F)c(C3C(C#N)=C(C)N(C)C(C)=C3C#N)cc12` has a remaining binding of 33% (cell-free assay, competition with immobilised ligand; 1 µM).
The remaining activity of `O=C(Nc1cnn(-c2csc(C(=O)NC3COC3)c2)c1)Nc1c(F)cccc1Cl` is reported as 95.2% (enzyme activity, inhibitor; 5 µM).
With `N#Cc1ccc(Nc2ccc3[nH]c(=O)[nH]c3c2)c(Cl)c1` the remaining binding was 100% (cell-free assay, competition with immobilised ligand; 1 µM).
With `CN(C)C1CCN(CC#Cc2nn(C3CCCC3)c3nc(NCc4ccccc4)ncc23)C1` (centres unmarked) the inhibition was 10% (enzyme activity, inhibitor, FRET; 1 µM).
The remaining activity of `CN1CCc2cc(Nc3ncc(C4CC4)c(NCCCNC(=O)C4CCC4)n3)ccc2C1` is reported as 6% (enzyme activity, inhibitor, radiometric; 1 µM).
`C#Cc1cccc(Nc2ncnc3cc(OCCOC)c(OCCOC)cc23)c1` gave a remaining signal of 98% (cell-free assay; 0.5 µM).
The remaining activity of `Brc1cnc(Nc2cccc(CN3CCOCC3)c2)nc1NCCc1c[nH]cn1` is reported as 1% (enzyme activity, inhibitor, radiometric; 1 µM).
With `CN([C@@H]1CCc2c(CC(=O)O)c3ccccc3n2C1)S(=O)(=O)c1ccc(F)cc1` the remaining binding was 100% (cell-free assay, competition with immobilised ligand; 1 µM).
With `NS(=O)(=O)c1ccc(CNc2nc(Nc3cccc(CN4CCOCC4)c3)ncc2Br)cc1` the remaining activity was 23% (enzyme activity, inhibitor, radiometric; 1 µM).
`O=C1NC(c2ccccn2)Sc2ccccc21` (centres unmarked) gave a remaining binding of 95% (cell-free assay, competition with immobilised ligand; 1 µM).
`Cc1nn(CC(F)(F)F)cc1Nc1nccc(NCc2ccc(S(N)(=O)=O)cc2)n1` gave a remaining activity of 94% (enzyme activity, inhibitor, radiometric; 1 µM).
`CO[C@H]1CC[C@H](CNc2ccc(S(=O)(=O)NC(=O)c3ccc(N4CCN(CC5=C(c6ccc(Cl)cc6)CC(C)(C)CC5)CC4)cc3Oc3cnc4[nH]ccc4c3)cc2[N+](=O)[O-])CC1` has a remaining binding of 100% (cell-free assay, competition with immobilised ligand; 1 µM).
`NS(=O)(=O)c1ccc(CNc2ccnc(Nc3cccc(NC(=O)N4CCCC4)c3)n2)cc1` gave a remaining activity of 78% (enzyme activity, inhibitor, radiometric; 1 µM).
`Cc1ccc(NC(=O)c2ccc(C)c(C(F)(F)F)c2)cc1C#Cc1nn(C2CCC(O)CC2)c2ncnc(N)c12` (centres unmarked) has a remaining signal of 108% (cell-free assay; 10 µM).
